PMC6868880 (ACS Omega, 2019)
Values after ≈ are worked out from the molar mass of the structure shown. Where two headings read alike, the source gives them in different places. Each block holds one compound with its values, some of them ahead of it. Where no end group is shown, it is not given here.

How the values were obtained:
[1] = test system: Trichophyton rubrum; assay: MIC, filamentous fungi, Trichophyton rubrum; type: cell-based; details: ATCC28189, read-out: MIC Tr
How it was run: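 T. rubrum ATCC 28189 was grown on potato dextrose agar, and inocula were prepared in RPMI 1640 medium. MIC was determined following CLSI M38-A2 for filamentous fungi.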

[2] = test system: Escherichia coli; assay: MIC determination against bacteria; type: cell-based; details: read-out: MIC Ec
[3] = test system: Candida albicans; details: cited from earlier work
[4] = test system: human erythrocytes; details: cited from earlier work
[5] = test system: Listeria monocytogenes; assay: MIC determination, Listeria monocytogenes; type: cell-based; details: Table 5; Mueller Hinton broth, CLSI M7A9 with modifications, triplicate; ATCC BAA-679/EGD-e
How it was run: (§1)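 Bacteria pre-cultured overnight at 37 °C/5% CO2 in culture medium as inoculum. MIC of test peptides determined by broth dilution in Mueller Hinton broth following CLSI M7A9 with modifications for bacteria. All tests run in triplicate.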

[6] = test system: mammalian cell line; details: in vitro; cited from earlier work
[7] = test system: Candida parapsilosis; assay: MIC, broth microdilution, Candida parapsilosis; type: cell-based; details: Table 5; CLSI M27-A3 with modifications, Lambert–Pearson plot; ATCC 22019
How it was run: (§2)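 Yeasts were precultured in liquid YPD at 37 °C, 70 rpm, for 24 hours. MIC was determined by CLSI M27-A3 broth microdilution, modified for turbidimetric detection. The assay used MOPS-buffered RPMI 1640 without sodium bicarbonate, with cell density read at 600 nm. MIC was derived from a Lambert–Pearson plot of cell density.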

[8] = test system: Candida albicans; assay: MIC, broth microdilution, Candida albicans; type: cell-based; details: Table 5; CLSI M27-A3 with modifications, Lambert–Pearson plot; ATCC 24433
How it was run: as §2

[9] = test system: rabbit erythrocytes; details: cited from earlier work
[10] = test system: Pseudomonas aeruginosa; assay: MIC determination, Pseudomonas aeruginosa; type: cell-based; details: Table 5; Mueller Hinton broth, CLSI M7A9 with modifications, triplicate; ATCC 27853
How it was run: as §1

[11] = test system: Candida auris; assay: MIC, broth microdilution, Candida auris; type: cell-based; details: Table 5; CLSI M27-A3 with modifications, Lambert–Pearson plot; DSMZ-No. 21092
How it was run: as §2

- MIC [1]: 0.125 µg/mL (≈ 0.135 µM)
Compound: C[C@@H]1[C@H](O)[C@@H](C)/C=C/C=C/C=C/C=C/C=C/C=C/C=C/[C@H](O[C@@H]2O[C@H](C)[C@@H](O)[C@H](N)[C@@H]2O)C[C@@H]2O[C@](O)(C[C@@H](O)C[C@@H](O)[C@H](O)CC[C@@H](O)C[C@@H](O)CC(=O)O[C@H]1C)C[C@H](O)[C@H]2C(=O)O [amphotericin B]

- MIC [2]: 0.195 µg/mL (≈ 0.559 µM)
Compound: CC1(C)S[C@@H]2[C@H](NC(=O)[C@H](N)c3ccccc3)C(=O)N2[C@H]1C(=O)O [ampicillin]

Compound: OC(Cn1cncn1)(Cn1cncn1)c1ccc(F)cc1F [fluconazole]
- MIC ([3]; against Candida albicans): 8 to 16 µg/mL

Compound: SRSELIVHQRLF-NH2 [Cm-p5]
- hemolytic activity [4]: nonhemolytic
- MIC Listeria monocytogenes [5]: >100 µg/mL
- MIC ([3]; against C. albicans, native peptide): 10 µg/mL
- fungistatic action, concentration range ([3]; against Candida albicans): 10 to 40 µg/mL
- toxicity against a mammalian cell line [6]: did not exhibit any toxicity
- MIC C. parapsilosis [7]: 32 µg/mL
- MIC C. albicans [8]: 10 µg/mL
- hemolytic activity [9]: nonhemolytic
- MIC Pseudomonas aeruginosa [10]: >100 µg/mL
- MIC C. auris [11]: 11 µg/mL
